SR-BI HDL uptake: mouse SR-BI HDL lipid transfer inhibition; ldlA[mSR-BI] CHO cells, DiI-HDL uptake fluorescence, 3 h; inhibition, % at 12.5 µM; 320,000 compounds, 0.96% hits; AID 488896;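 active means mean replicate inhibition of at least 70% and a set share of replicates each scoring 70 or more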;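 further: 0% = median of neutral control wells and 100% = median of positive control wells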
Target sequence (Q61009 whole entry, looked up): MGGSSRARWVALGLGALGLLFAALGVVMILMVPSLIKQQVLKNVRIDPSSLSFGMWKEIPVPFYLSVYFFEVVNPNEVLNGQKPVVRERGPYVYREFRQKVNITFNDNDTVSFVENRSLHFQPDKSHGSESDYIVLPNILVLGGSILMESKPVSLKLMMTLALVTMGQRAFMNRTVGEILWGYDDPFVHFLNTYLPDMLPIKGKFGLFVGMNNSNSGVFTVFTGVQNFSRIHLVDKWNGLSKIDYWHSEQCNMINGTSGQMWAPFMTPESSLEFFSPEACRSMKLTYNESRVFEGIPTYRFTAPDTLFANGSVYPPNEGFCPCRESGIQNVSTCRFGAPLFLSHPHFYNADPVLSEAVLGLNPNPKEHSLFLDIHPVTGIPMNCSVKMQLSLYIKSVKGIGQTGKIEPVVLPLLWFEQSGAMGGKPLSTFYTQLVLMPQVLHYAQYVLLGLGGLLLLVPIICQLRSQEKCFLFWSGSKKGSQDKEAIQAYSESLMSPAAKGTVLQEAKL
AHR activator: activates the human aryl hydrocarbon receptor; AID 2796; 320,000 compounds, 2.5% hits; AHR-responsive luciferase reporter cells, luminescence; P35869; activation, % at 5 µM; in the data active means activation above about 47%;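 further: 0% = vehicle wells and 100% = reference agonist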
GASC-1 inh: human JMJD2C demethylase inhibition | Q9H3R0 | GST-JMJD2C(1-420) H3K9me3 demethylation, DELFIA europium | inhibition, % at 2.35 µM | 330,000 compounds, 0.069% hits | AID 2099;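 active means more than half of a compound's replicate wells show inhibition beyond 50%, single wells judged on their own value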;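 further: signal counts dimethyl H3K9 product captured on neutravidin plate; 0% = median of DMSO wells and 100% = 0.3 times that DMSO median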
SR-BI uptake up: SR-BI HDL lipid transfer activation; activation, % at 12.5 µM; 320,000 compounds, 0.096% hits; AID 504775; CHO ldlA[mSR-BI] cells, DiI-HDL uptake fluorescence, 3 h; 100 = double the neutral-control signal;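 active means mean replicate activation of at least 60% and every replicate at or above 60%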;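 further: 0% = median plate neutral-control signal and 100% = twice that signal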
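Assay system: LDL receptor-deficient CHO ldlA cells overexpressing murine SR-BI / Medium: BSA-supplemented, HEPES-buffered Ham's F12, pH 7.4 / Probe or stimulus: DiI-labelled HDL at 10 µg/mL final / Timing: compound with DiI-HDL co-incubation, 3 h at 37 °C / Technique: bottom-read cell fluorescence after medium removal, ex 550/em 595 nm / Measure: HDL uptake via cellular fluorescence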
FXN GAA850 act: increases GAA850 frataxin promoter reporter activity; HEK293 lucGAA850 FXN promoter luciferase reporter, 24 h; percent of 10 µM SAHA response; activation, % at 6 µM; 360,000 compounds, 0.56% hits;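 active means activation above the average of all compounds screened plus 3 SD, cutoff fixed separately per campaign, cut at about 7.5% in these data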;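 further: 0% = DMSO wells and 100% = 10 µM SAHA wells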
Active calls of the source: *; . = no result shown. Compounds with a hit are over-represented: about 3.7% of the library has one in this group of screens.

SMILES	SR-BI HDL uptake	AHR activator	GASC-1 inh	SR-BI uptake up	FXN GAA850 act
O=C(c1ccc(Cl)nc1)c1cccs1	.	54*	5	.	.
Cc1ccc(NC(=S)N(Cc2cccs2)Cc2cc3cccc(C)c3[nH]c2=O)cc1	.	22	13	.	1
O=C(Nc1ccc(Cl)c(Cl)c1)Nc1ccc(N2CCCC2)c(S(=O)(=O)Nc2ccccc2Cl)c1	86*	1	1	-86	-2
Nc1ccc(Nc2nc(-c3ccncc3)cs2)cc1	3	91*	3	-3	-2
N#Cc1ccc(-c2ccccc2)nc1SCC(=O)c1cc2ccccc2oc1=O	-12	55*	11	12	-1
CCCCNC(=S)N/N=C/c1cccc(OCC)c1O	3	2	4	-3	3
O=C1CC(Sc2ncccn2)C(=O)N1c1ccccc1 (configuration not stated)	-20	1	-16	20	-1
Cc1ccccc1NC(=O)/C(=C/c1cccs1)NC(=O)c1ccco1	-32	2	-2	32	-1
NC(=O)NC(=O)COC(=O)CCCCCNS(=O)(=O)c1ccc2c(c1)OCCO2	.	-3	11	.	2
O=C(Nc1ccccc1Cl)C(=O)c1cn(CC(=O)N2CCOCC2)c2ccccc12	15	73*	-2	-15	4
O=C(COC(=O)/C=C/c1ccccc1)NC1CCS(=O)(=O)C1 (configuration not stated)	-11	-1	.	11	0
CCC(Cc1ccccc1)NC(=O)c1ccc2nc(N3CCOCC3)sc2c1 (configuration not stated)	11	59*	0	-11	0
Cc1c(-c2nc(-c3ccc(C(F)(F)F)cc3)no2)n(C)oc1=O	-10	101*	7	10	3
O=C1C=C(Nc2ccccc2)c2ccccc2C1=O	34	.	-21	-34	1
COc1ccc(CCNc2cc(N3CCN(C(=O)c4ccc(C)cc4)CC3)ccc2[N+](=O)[O-])cc1OC	.	7	-3	.	.
Cc1ncc(CO)c(/C=N/NC(=O)c2cc(Br)ccc2O)c1O	116*	6	-17	-116	0
COc1ccc(NS(=O)(=O)c2cc([N+](=O)[O-])ccc2N/N=C\c2c(C)[nH]c3ccccc23)cc1	2	13	-12	-2	3
O=C(CCCN1C(=O)c2ccccc2C1=O)NCCc1ccc(OC(F)F)cc1	3	-2	1	-3	-1
CN(c1ccccc1)c1nc(N)c([N+](=O)[O-])c(Nc2ccccc2)n1	23	9	3	-23	4
O=C(CC1NCCc2ccccc21)Nc1ccc(Cl)cc1 (configuration not stated)	15	75*	5	-15	3
O=C(O)/C=C/C(=O)Nc1ccc(Cl)c(C(=O)O)c1	6	-5	10	-6	1
NS(=O)(=O)c1ccc(NC(=O)c2cccc(Cl)c2)cc1	-5	4	3	5	-2
CC(C)c1cc(C(=O)N/N=C/c2cccnc2)n[nH]1	-26	25	-19	26	3
COCc1cc(C)nc2sc(C(=O)Nc3ccccc3C)c(N)c12	33	10	-19	-33	2
CN(C)CCOC(=O)/C(=C/c1cn(C)c2ccccc12)NC(=O)c1ccccc1	3	63*	-8	-3	0
SMILES	SR-BI HDL uptake	AHR activator	GASC-1 inh	SR-BI uptake up	FXN GAA850 act
Nc1nc(-c2ccc(Br)cc2)cs1	7	9	-9	-7	4
COc1cc(-c2cc(NC=O)c3ncc(-c4cccc(C(F)(F)F)c4)n3c2)cc(OC)c1OC	.	.	.	.	1
Cc1cccc(C)c1NC(=S)NC(=O)c1ccc(Br)o1	29	69*	-5	-29	2
O=C(NCCc1c[nH]c2ccccc12)C1CCN(S(=O)(=O)c2ccc(F)cc2)CC1	15	17	-25	-15	-1
COc1ccc(-c2oc3ccc(N4CCOCC4)cc3c2C#CCO)cc1	64	41	7	-64	-5
Cc1ccc(S(=O)(=O)/C(C#N)=C/c2c(N3CC(C)OC(C)C3)nc3c(C)cccn3c2=O)cc1 (configuration not stated)	-30	-2	5	30	4
Cn1ncc(Cl)c1C(=O)Nc1ccc(CN2CCCCC2)cc1	-1	76*	-8	1	-2
CCn1cnc2c(NCCc3cccnc3)nc(C#N)nc21	-18	71*	7	18	1
CCC(=NNC(=O)c1ccc2c(c1)nc(C)n2CC)c1cc(F)ccc1O	114*	-2	14	-114	-1
Oc1c(C=Nc2ccccc2Cl)[nH]c2ccccc12	.	57*	-20	.	3
O=C(NC(=S)NNC(=O)c1ccccc1O)c1ccccc1	100*	7	-5	-100	2
CC1C/C(=C/c2ccco2)C(=O)/C(=C/c2ccco2)C1 (configuration not stated)	.	12	-4	.	.
COc1ccc(-c2nc(NC(=O)C3CC(=O)N(c4ccc5c(c4)OCCO5)C3)sc2C)cc1 (configuration not stated)	74*	39	17	-74	-11
COC(=O)c1cn[nH]c1NC(=S)Nc1ccc(Cl)c(Cl)c1	-1	48*	-3	1	-1
NS(=O)(=O)c1ccc(NC(=O)c2ccc(Cl)c(S(=O)(=O)NCc3ccco3)c2)cc1	37	-1	-5	-37	0
O=C(NCc1ccncc1)c1ccccc1Nc1ccc(SC(F)F)cc1	11	13	-1	-11	-2
O=C(Nn1c(-c2ccccc2)nc2ccccc2c1=O)c1cccs1	-30	51*	-21	30	-2
COc1ccc(C(=O)Nc2nnc(-c3ccccc3)s2)cc1	0	.	-7	0	3
Cc1cc(NC(=O)c2c(F)cccc2Cl)n(-c2nc3ccccc3[nH]2)n1	92*	6	11	-92	-1
C/C(=N\Nc1cccc2cccnc12)c1ccccn1	23	47*	1	-23	2
CCCN1C2CCCC1CC(NC(=O)c1cccc([N+](=O)[O-])c1)C2 (configuration not stated)	-14	1	14	14	1
COc1ccccc1NC(=S)Nc1ccccn1	27	117*	-11	-27	6
O=C(N/N=C/c1cc2c(cc1Cl)OCO2)c1cccc(Br)c1	81*	32	-12	-81	3
C/C(=N\NC(=O)c1c[nH]c2ccccc12)c1ccc2c(c1)OCO2	-56	93*	-6	56	4
COc1ccc(OC)c(/C=N/NC(=O)CCc2n[nH]c(=O)[nH]c2=O)c1	1	60*	3	-1	3

Bioassay records from PubChem.
